From ChEMBL document CHEMBL1153743, “Pyrrolidinones from the ascomycete fungus Albonectria rigidiuscula” (J Nat Prod, 2009)
Active and inactive are the calls of the source. The calls are words filed in the database; no cut-off is given here.

Key:
Assay type in all cases: functional, cell-based
HeLa [1] = test: Cytotoxicity against human HeLa cells after 48 hrs by MTT assay
How it was run: (§1)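 HeLa cells seeded at 10^4 per well and left to attach overnight. Cells were exposed for 4 h at 37 °C and 5% CO2 to serial dilutions or a single 120 µM level, made from 10 mg/mL DMSO stocks, or to 0.2% DMSO medium. They then grew 48 h in fresh DMEM. MTT (0.5 mg/mL) was added for 3 h in the dark, formazan was dissolved in DMSO, and A540 was read. Run in triplicate; IC50 reported.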

MCF7 [2] = test: Cytotoxicity against human MCF7 cells after 48 hrs by MTT assay; conditions: MCF7, 48 h
HeLa [3] = test: Cytotoxicity against human HeLa cells at 120 uM after 48 hrs by MTT assay; how it was run: as §1
MCF7 [4] = test: Cytotoxicity against human MCF7 cells at 120 uM after 48 hrs by MTT assay

Row | Structure (SMILES) | IC50 (HeLa [1]) [µM] | IC50 (MCF7 [2]) [µM] | Activity (HeLa [3]) | Activity (MCF7 [4])
1 | O=c1[nH]cc(F)c(=O)[nH]1 [FLUOROURACIL] | 10 | – | – | –
2 | CN1C(=O)[C@@](C)(O)C(=O)[C@@H]1Cc1ccc2c(c1)CC(C(C)(C)O)O2 (stereo partly drawn) | > 120 | > 120 | inactive | inactive
3 | CN1C(=O)[C@@](C)(O)[C@@H](O)[C@@H]1Cc1ccc(O)cc1 | 95.6 | 95.6 | – | –
4 | CN1C(=O)[C@@](C)(O)[C@@H](O)[C@@H]1Cc1ccc2c(c1)CC(C(C)(C)O)O2 (stereo partly drawn) | > 120 | > 120 | inactive | inactive
5 | CN1C(=O)[C@@](C)(O)C(=O)[C@@H]1Cc1ccc(O)cc1 | 48.2 | 100 | – | –
